The results in this text go back to ChEMBL document CHEMBL1136482, “Substituted azoloquinolines and -quinazolines as new potent farnesyl protein transferase inhibitors” (Bioorg Med Chem Lett, 2003).

Experiment [1] has as its target T1, Protein farnesyltransferase (Homo sapiens, UniProt P49354+P49356). Nature of the experiment: Inhibition of [3H]FPP incorporation into biotinylated laminB peptide by farnesyl transferase. The experiment is classed as protein-complex assay. Put shortly: (§1)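 Isolated FPT enzyme assay measuring incorporation of [3H]-farnesylpyrophosphate into biotinylated laminB peptide. IC50 is the concentration giving 50% reduction of incorporation. Some entries are given as percent inhibition at a single concentration.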

Experiment [2] concerns NIH3T3. Description: T24H-ras-transformed NIH3T3 cell proliferation. The experiment is classed as functional, cell-based, Mus musculus.
The target in experiment [3] is T1, Protein farnesyltransferase. Nature of the experiment: Inhibition of [3H]FPP incorporation into biotinylated laminB peptide by farnesyl transferase at 0.1 uM. The experiment is classed as protein-complex assay. Put shortly:
as §1

Experiment [4] relates to NIH3T3. Nature of the experiment: In vivo inhibition of T24H-ras NIH3T3 tumor growth in mice (Not significant). The experiment is classed as functional, organism-based. The following applies: Mus musculus.
Experiment [5] deals with T1, Protein farnesyltransferase. Description: Inhibition of [3H]FPP incorporation into biotinylated laminB peptide by farnesyl transferase 0.1 uM. The experiment is classed as protein-complex assay. In outline: as §1
Experiment [6] concerns NIH3T3. Nature of the experiment: (§2) In vivo inhibition of T24H-ras NIH3T3 tumor growth in mice. It counts as functional, Mus musculus. Put shortly:
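Mice were inoculated with T24 NIH 3T3 cells. Dosing at 25 mg/kg was oral, once daily, starting 2 days after tumour inoculation. Tumour growth was assessed 17 days after administration and is reported as percentage inhibition of tumour weight.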

For the next experiment, the species on record is Homo sapiens. Description: Compound tested for metabolism and expressed as percentage of parent drug remaining after 120 min incubation with human liver microsomes. It counts as functional, organism-based. In general terms: Liver microsomes are a subcellular fraction often used to study metabolism.
The target of experiment [7] is T2, Geranylgeranyl transferase type I (Homo sapiens, UniProt P49354+P53609). Description: Inhibition of Geranylgeranylprotein transferase-I catalyzed incorporation of [3H]GGPP into biotinYRASNRSCAIL peptide. It counts as protein-complex assay.
The target in experiment [8] is T2, Geranylgeranyl transferase type I. Description: Inhibition of Geranylgeranylprotein transferase-I catalyzed incorporation of [3H]GGPP into biotinYRASNRSCAIL peptide at 10 uM. It counts as protein-complex assay.
Experiment [9] deals with NIH3T3. Described as §2. The experiment is classed as functional, Mus musculus. The source holds these as a separate data set.

Calls of active or inactive are those of the source. The calls are words filed in the database; no cut-off is given here.

Take `Cn1cncc1C(N)(c1ccc(Cl)cc1)c1ccc2c(c1)c(-c1cccc(Cl)c1)cc1nccn12` (stereo unspecified): the IC50 in experiment [1] came out at 7 nM; with NIH3T3 [2] (Mus musculus, NIH3T3) it was 28 nM.
On to `Cn1cncc1C(N)(c1ccc(Cl)cc1)c1ccc2c(c1)c(-c1cccc(Cl)c1)cc1nncn12` (stereo unspecified), for which the inhibition in experiment [3] was determined as 65%.
As for `Cn1cncc1C(N)(c1ccc(Cl)cc1)c1ccc2c(c1)c(-c1cccc(Cl)c1)nc1nccn12` (stereo unspecified), the IC50 came out at 5 nM in experiment [1] and 88 nM in the experiment with NIH3T3 [2] (Mus musculus, NIH3T3).
Consider `Cc1nnc2cc(-c3cccc(Cl)c3)c3cc(C(N)(c4ccc(Cl)cc4)c4cncn4C)ccc3n12` (stereo unspecified), for which the IC50 is 1.5 nM in experiment [1] and 17.5 nM with NIH3T3 [2] (Mus musculus, NIH3T3). Further, the inhibition entry in the experiment on NIH3T3 [4] was “inactive”.
`Cn1cncc1C(N)(c1ccc(Cl)cc1)c1ccc2c(c1)c(-c1cccc(Cl)c1)cc1nnc(-c3ccccc3)n12` (stereo unspecified): the inhibition in experiment [5] was 60%. It took 304 nM to reach half-maximal inhibition in the experiment with NIH3T3 [2] (Mus musculus, NIH3T3) (IC50).
As to `Cn1cncc1[C@@](N)(c1ccc(Cl)cc1)c1ccc2c(c1)c(-c1cccc(Cl)c1)cc(=O)n2C` [TIPIFARNIB], the Inhibition in the experiment with NIH3T3 [6] is reported as 37%. In experiment [1], the half-inhibitory concentration (IC50) worked out at 0.9 nM. Moreover, in the experiment filed under Homo sapiens, the Metabolism was determined as 66%.
For `Cn1cncc1C(N)(c1ccc(Cl)cc1)c1ccc2c(c1)c(-c1cccc(Cl)c1)nc1nnnn12` (stereo in doubt; 43a) [listing 1 of 2 here], in the experiment filed under Homo sapiens, the Metabolism worked out at 97%.
`Cn1cncc1C(N)(c1ccc(Cl)cc1)c1ccc2c(c1)c(-c1cccc(Cl)c1)cc1nnnn12` (stereo in doubt; 24): the half-maximal inhibitory concentration (IC50) stood at 3.5 nM in [1], 55 nM in the experiment with NIH3T3 [2] (nih3t3) and 176 nM in experiment [7].
In the case of `Cn1cncc1C(N)(c1ccc(Cl)cc1)c1ccc2c(c1)c(-c1cccc(Cl)c1)nc1nnnn12` (stereo in doubt; 43b), the IC50 was 22 nM in experiment [1] and 108 nM in the experiment with NIH3T3 [2] (nih3t3).
On to `Cn1cncc1C(N)(c1ccc(Cl)cc1)c1ccc2c(c1)c(-c1cccc(Cl)c1)cc1nnnn12` (stereo in doubt; 24a), for which the Inhibition in experiment [8] was found to be 55%; in experiment [1], 36%. The IC50 in the experiment with NIH3T3 [2] (nih3t3) was greater than 500 nM.
As for `Cn1cncc1C(N)(c1ccc(Cl)cc1)c1ccc2c(c1)c(-c1cccc(Cl)c1)cc1nnnn12` (stereo in doubt; 24b) [listing 1 of 2 here], the values for the IC50 (in experiment [1]; with NIH3T3 [2] (nih3t3); in experiment [7]) were 1.7 nM, 20 nM and 81 nM, respectively.
As to `Cn1cncc1C(N)(c1ccc(Cl)cc1)c1ccc2c(c1)c(-c1cccc(Cl)c1)nc1nnnn12` (stereo in doubt; 43a) [listing 2 of 2 here], the concentration for half-maximal inhibition (IC50) was 0.6 nM in [1], 10 nM in the experiment with NIH3T3 [2] (nih3t3) and greater than 1000 nM in experiment [7]. This molecule also registered an Inhibition in the experiment on NIH3T3 [9] of 66%.
Regarding `Cn1cncc1C(N)(c1ccc(Cl)cc1)c1ccc2c(c1)c(-c1cccc(Cl)c1)nc1nncn12` (stereo unspecified), the IC50 in [1] was 3 nM; in the experiment with NIH3T3 [2] (Mus musculus, NIH3T3), 186 nM.
Consider `Cn1cncc1C(N)(c1ccc(Cl)cc1)c1ccc2c(c1)c(-c1cccc(Cl)c1)cc1nnnn12` (stereo in doubt; 24b) [listing 2 of 2 here], for which the inhibition entry in the experiment on NIH3T3 [4] was “inactive”.
Take `Cn1cncc1C(N)(c1ccc(Cl)cc1)c1ccc2c(c1)c(-c1cccc(Cl)c1)nc1nnnn12` (stereo in doubt; 43): the IC50 in experiment [1] came to 2.5 nM; in the experiment on NIH3T3 [2] (nih3t3) it was 12 nM; in experiment [7] it was 461 nM.
Take `Cn1cncc1C(N)(c1ccc(Cl)cc1)c1ccc2c(c1)c(-c1cccc(Cl)c1)cc1cnnn12` (stereo unspecified): the inhibition in experiment [5] was found to be 68%.

Broadly, the IC50 is the midpoint of a concentration-inhibition curve. A lower IC50 goes with inhibition by little substance. For orientation: inhibition means the share of the control response that was lost under treatment. In general, Inhibition refers to the change of the read-out against control, counted positive when it falls. A low value points to a response near the control.
